# In the RNAGym collection of RNA variant scans (doi:10.1126/science.aae0568):
# This sample holds only a part of the variants without activity.
# B1: tRNA (parent)
# chain: GUUCCGUUGGCGUAAUGGUAACGCGUCUCCCUCCUAAGGAGAAGACUGCGGGUUCGAGUCCCGUACGGAACG
# Variants of: B1
# Assay: yeast fitness relative to wild type (ratio to wild type); higher = fitter; tRNA-Arg(CCU), competitive growth, 37 C, YPD
# Summary of the method: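 The tRNA-Arg(CCU) gene variants were made by chemical synthesis with a 3% per-site mutation rate at 69 sites and inserted at the native genomic locus of Saccharomyces cerevisiae. After pooling, the strains were competed in YPD at 37°C for 24 hours in six parallel replicates. Gene amplicons from the start population and each end population were read by 100-nucleotide paired-end sequencing, and Darwinian fitness relative to wild type was taken from genotype frequency changes. Genotypes needed ≥ 100 starting reads, and estimates < 0.5 were set to 0.5.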
row,Variant,yeast fitness
1,G10C G17A U35G,≤ 0.5
2,G10C G18A C22U,0.633
3,G10C G18A C27G G63C,≤ 0.5
4,G10C G18A G25C A45G,≤ 0.5
5,G10C G18A G58A C66G,≤ 0.5
6,G10C G18C A42G G68A,≤ 0.5
7,G10C G18C C22U U26G C30U A40G,≤ 0.5
8,G10C G18C C24U,≤ 0.5
9,G10C G23A,0.57
10,G10C G25A U64C,≤ 0.5
11,G10C G25C,0.615
12,G10C G25C G38C A40G A42G,≤ 0.5
13,G10C G25C G38C A40G A42G U64A G68A,0.515
14,G10C G25C U26C U47C,≤ 0.5
15,G10C G38A C61A,0.618
16,G10C G38C,0.538
17,G10C G38C C49A G50C G68C,≤ 0.5
18,G10C G39C G51A,≤ 0.5
19,G10C G41C C62U C66G A70G,≤ 0.5
20,G10C G44A A70U,≤ 0.5
21,G10C G50A U59A G67C,≤ 0.5
22,G10C G50U,≤ 0.5
23,G10C G51C,0.535
24,G10C G51C C61U,≤ 0.5

row,Variant,yeast fitness
1,G10C G52C,≤ 0.5
2,G10C G56C,0.553
3,G10C G63A,0.59
4,G10C G63A C66U,≤ 0.5
5,G10C G63C,≤ 0.5
6,G10C G67A,0.673
7,G10C G67C,0.67
8,G10C G68U,0.693
9,G10C U13A,0.549
10,G10C U13A G25A,0.534
11,G10C U13C A15C C24U U54C C60A C62A,≤ 0.5
12,G10C U13C C24G C55U,0.64
13,G10C U16A A65G,≤ 0.5
14,G10C U16A C30U U64A,≤ 0.5
15,G10C U16G C31A U32G A45G,≤ 0.5
16,G10C U16G C31A U32G A57U,≤ 0.5
17,G10C U19A A37C,0.502
18,G10C U19A C29G C34U,≤ 0.5
19,G10C U19A C30G A40C G67C,≤ 0.5
20,G10C U19A C31G C34A A42G,≤ 0.5
21,G10C U19C C33G,0.769
22,G10C U19G C62G,≤ 0.5
23,G10C U26A C27U C31G A42U U47A U53C,0.721
24,G10C U26A C27U C34U C49U,0.602

row,Variant,yeast fitness
1,G10C U26A C33U A70G,≤ 0.5
2,G10C U26A C33U U53C,0.576
3,G10C U26A C33U U53C A70C,0.724
4,G10C U26A C34G,≤ 0.5
5,G10C U26A C49U A65U,0.553
6,G10C U26C,0.673
7,G10C U26C A45G U53C A65C,≤ 0.5
8,G10C U26G C27G U32A A40U,≤ 0.5
9,G10C U28A,0.59
10,G10C U28G G39A C49A,≤ 0.5
11,G10C U32A,0.53
12,G10C U32C,0.73
13,G10C U32C C66G,≤ 0.5
14,G10C U35G,≤ 0.5
15,G10C U35G A43C U47C C55U C62U A69C,≤ 0.5
16,G10C U35G A43C U47C C55U C66U,≤ 0.5
17,G10C U47C,0.695
18,G10C U47C G67C,0.536
19,G10C U47G,≤ 0.5
20,G10C U53A,≤ 0.5
21,G10C U64A,0.671
22,G10U,0.887
23,G10U A15U C31G G50C U59C C62U,≤ 0.5
24,G10U A40G G58A G68C,0.631

row,Variant,yeast fitness
1,G10U A43G C46U,≤ 0.5
2,G10U A69C,0.827
3,G10U C24G A45G,≤ 0.5
4,G10U G17A C24A,0.643
5,G10U G17A C24A C66G,0.595
6,G10U G17A G25C C29A G52A,≤ 0.5
7,C11A,0.676
8,C11A A14C,0.683
9,C11A A14C C34A A36G,≤ 0.5
10,C11A A14C C34A A70U,≤ 0.5
11,C11A A14G A20U C22G C24U G48C G52A,0.57
12,C11A A14G A43C A57G U59C A70G,0.542
13,C11A A14G A43C A57G U59C G63A A70G,≤ 0.5
14,C11A A14G C31G C34G C61U,≤ 0.5
15,C11A A14G G25C C29G,≤ 0.5
16,C11A A14G U19G A43C U53A,≤ 0.5
17,C11A A14G U19G A43C U53A C62A C66U,≤ 0.5
18,C11A A15C C24G C34A,≤ 0.5
19,C11A A15C C34A C66A,≤ 0.5
20,C11A A15G,0.711
21,C11A A15G A40G,0.824
22,C11A A15G A40G C49U C60A C61A,≤ 0.5
23,C11A A15G C22G C61U G68A,≤ 0.5
24,C11A A15G C22U C29A A43U A45G,≤ 0.5

row,Variant,yeast fitness
1,C11A A15G C22U C29A A43U A45G A57U,≤ 0.5
2,C11A A15G C33U A37G,≤ 0.5
3,C11A A15U,0.658
4,C11A A15U A20C C34G C66U,≤ 0.5
5,C11A A15U A21U A36C A37U C55U,≤ 0.5
6,C11A A15U U16C A21U A36C A37U,≤ 0.5
7,C11A A20C A21G U47C G56C U64C G68C,≤ 0.5
8,C11A A20C U28C A37U A40C G48A,≤ 0.5
9,C11A A20G C46U G50C C60A A70C,0.632
10,C11A A20G G39A G51A U53A C66U,≤ 0.5
11,C11A A20U C22U G67C,≤ 0.5
12,C11A A20U C29U C33G,0.578
13,C11A A20U G38A A45C,≤ 0.5
14,C11A A20U U47C C60G,≤ 0.5
15,C11A A21C A42C C61U,≤ 0.5
16,C11A A21C A43G C60U C62U A70C,≤ 0.5
17,C11A A21C C31A C46G,≤ 0.5
18,C11A A21C G25C C34A A36U G44A,≤ 0.5
19,C11A A21C U28A C55U C62U G67C,≤ 0.5
20,C11A A21C U53A C62U,≤ 0.5
21,C11A A21G,0.774
22,C11A A21G A40G,0.571
23,C11A A21G C22G A37G,≤ 0.5
24,C11A A21G C31G A36U A65U,≤ 0.5

row,Variant,yeast fitness
1,C11A A21G C34G G38C C62G A69C,≤ 0.5
2,C11A A21G C34U A37G C62A,≤ 0.5
3,C11A A21G C55G C62A,≤ 0.5
4,C11A A21G C62G,0.655
5,C11A A21G C62G C66U,≤ 0.5
6,C11A A21U C55U,0.788
7,C11A A21U G58C A70C,≤ 0.5
8,C11A A21U U54G A65C,≤ 0.5
9,C11A A36C A42G C49A,≤ 0.5
10,C11A A36G A43C A69U,≤ 0.5
11,C11A A36G A69C,0.562
12,C11A A36G C49G C60U G68A,≤ 0.5
13,C11A A36G G56C,≤ 0.5
14,C11A A37C A45G,≤ 0.5
15,C11A A40G A43U U59G,≤ 0.5
16,C11A A40G C49G C62G,0.794
17,C11A A40G C66U,≤ 0.5
18,C11A A42C C46G C60A,≤ 0.5
19,C11A A42C G51A,0.73
20,C11A A42C G58A,0.742
21,C11A A42G,0.631
22,C11A A42G A43G C61A,≤ 0.5
23,C11A A42G A43U C46U,0.532
24,C11A A42G A43U C46U G67A A69C,≤ 0.5

row,Variant,yeast fitness
1,C11A A42G C49U A65C,≤ 0.5
2,C11A A42G C61A,0.618
3,C11A A42U A69U,≤ 0.5
4,C11A A43G A65C,0.501
5,C11A A43G G50C G56C,≤ 0.5
6,C11A A43G G58C C62U,≤ 0.5
7,C11A A43G U54C A65C,≤ 0.5
8,C11A A43U C49U,0.548
9,C11A A43U C62G A70U,≤ 0.5
10,C11A A43U C66U,≤ 0.5
11,C11A A43U U64C,≤ 0.5
12,C11A A45C U53C,0.645
13,C11A A45U G50U U54C U64A,≤ 0.5
14,C11A A57C,0.675
15,C11A A57G A69U,≤ 0.5
16,C11A A57U,≤ 0.5
17,C11A A70C,0.593
18,C11A A70G,0.774
19,C11A C22A,0.626
20,C11A C22A C29G,0.545
21,C11A C22A C29G A69G,0.576
22,C11A C22G A45C G50A,0.741
23,C11A C22G C29G C61U C62A A70G,≤ 0.5
